Starred links: 1 amine or outer side, 2 acyl side, 3 side chain; linkers in the order of their positions; H or OH if unused. Non-standard residues stand in square brackets, D forms with d. Residues, ends and D or L forms follow the SMILES beside them. ξ: configuration not given here. *: point of attachment. ξLeuψ(P(O)(OH)CH2)ξVal = CC(C)CC(N[*:1])P(=O)(O)CC(C(=O)[*:2])C(C)C; X1 = CC(C)CC(N[*:1])P(=O)(O)C[C@@H](C(=O)[*:2])C(C)C; X2 = CC(C)CC(N[*:1])P(=O)(O)CCC(=O)[*:2]; X3 = CC(C)CC(N[*:1])P(=O)(O)CC(=O)[*:2]; NMeH = CN[C@@H](Cc1c[nH]cn1)C(=O)O; NMeF = CN[C@@H](Cc1ccccc1)C(=O)O; ξR = N=C(N)NCCCC(N)C(=O)O; Cbz = O=C(OCc1ccccc1)*; Boc = CC(C)(C)OC(=O)*; OtBu = CC(C)(C)O*
The compounds below were run against T1, Renin (Homo sapiens, UniProt P00797) (assay: In vitro inhibition against human plasma renin at pH 7.2 was determined).
T1 sequence (P00797 whole entry): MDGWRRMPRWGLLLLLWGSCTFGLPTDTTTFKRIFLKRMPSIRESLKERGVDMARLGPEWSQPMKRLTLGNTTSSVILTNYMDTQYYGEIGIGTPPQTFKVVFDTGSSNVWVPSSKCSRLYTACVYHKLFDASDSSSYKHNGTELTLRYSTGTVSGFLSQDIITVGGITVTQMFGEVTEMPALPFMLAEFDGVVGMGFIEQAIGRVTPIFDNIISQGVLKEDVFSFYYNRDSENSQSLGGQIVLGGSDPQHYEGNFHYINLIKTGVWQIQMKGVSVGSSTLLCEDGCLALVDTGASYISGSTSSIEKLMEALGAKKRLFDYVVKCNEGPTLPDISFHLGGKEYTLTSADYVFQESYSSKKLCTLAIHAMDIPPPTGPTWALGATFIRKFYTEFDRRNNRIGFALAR
Type: cell-free
Outline: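 Human plasma renin activity assayed in vitro at pH 7.2 with the synthetic peptides added. IC50 is the peptide concentration that lowered plasma renin activity by 50%.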

Going from `CC[C@H](C)[C@H](NC(=O)[C@@H](CP(=O)(O)[C@@H](CC(C)C)NC(=O)[C@H](Cc1c[nH]cn1)NC(=O)[C@H](Cc1ccccc1)NC(=O)[C@H]1CCCN1C(=O)[C@H](CCCN=C(N)N)NC(=O)[C@H](CCCN=C(N)N)NC(=O)OCc1ccccc1)C(C)C)C(=O)N[C@@H](Cc1c[nH]cn1)C(N)=O` to `CC[C@H](C)[C@H](NC(=O)CCP(=O)(O)[C@@H](CC(C)C)NC(=O)[C@H](Cc1c[nH]cn1)NC(=O)[C@H](Cc1ccccc1)NC(=O)[C@H]1CCCN1C(=O)[C@H](CCCN=C(N)N)NC(=O)[C@H](CCCN=C(N)N)NC(=O)OCc1ccccc1)C(=O)N[C@@H](Cc1c[nH]cn1)C(N)=O`, the IC50 rises from 0.1 µM to 10 µM (100-fold). The first is the more potent here.

`CC[C@H](C)[C@H](NC(=O)CP(=O)(O)C(CC(C)C)NC(=O)[C@H](Cc1cnc[nH]1)NC(=O)[C@H](Cc1ccccc1)NC(=O)OCc1ccccc1)C(=O)N[C@@H](Cc1cnc[nH]1)C(N)=O` (some centres not stated) (Cbz-FH[X3]IH-NH2) and `CC[C@H](C)[C@H](NC(=O)CCP(=O)(O)C(CC(C)C)NC(=O)[C@H](Cc1cnc[nH]1)NC(=O)[C@H](Cc1ccccc1)NC(=O)OCc1ccccc1)C(=O)N[C@@H](Cc1cnc[nH]1)C(N)=O` (some centres not stated) (Cbz-FH[X2]IH-NH2) cannot be ordered by IC50: over 30 µM for the first, over 30 µM for the second.

Going from `CC[C@H](C)[C@H](NC(=O)C(CP(=O)(O)C(CC(C)C)NC(=O)[C@H](Cc1c[nH]cn1)NC(=O)[C@H](Cc1ccccc1)NC(=O)CNC(=O)OCc1ccccc1)C(C)C)C(=O)N[C@@H](Cc1c[nH]cn1)C(N)=O` (some centres not stated) (Cbz-GFH[ξLeuψ(P(O)(OH)CH2)ξVal]IH-NH2) to `CC[C@H](C)[C@H](NC(=O)[C@H](CP(=O)(O)C(CC(C)C)NC(=O)[C@H](Cc1cnc[nH]1)NC(=O)[C@H](Cc1ccccc1)NC(=O)OCc1ccccc1)C(C)C)C(=O)N[C@@H](Cc1cnc[nH]1)C(N)=O` (some centres not stated) (Cbz-FH[X1]IH-NH2), the IC50 rises from 0.8 µM to 2 µM (2.5-fold). The first is the more potent here.

Going from `COC(=O)C(CP(=O)(O)C(CC(C)C)NC(=O)CC(O)C(CC(C)C)NC(=O)[C@H](Cc1cnc[nH]1)NC(=O)[C@H](Cc1ccccc1)NC(=O)OCc1ccccc1)C(C)C` (some centres not stated) to `CC[C@H](C)[C@H](NC(=O)C(CP(=O)(O)C(CC(C)C)NC(=O)[C@H](Cc1cnc[nH]1)NC(=O)[C@H](Cc1ccccc1)NC(=O)OCc1ccccc1)C(C)C)C(=O)N[C@@H](Cc1ccccc1)C(N)=O` (some centres not stated) (Cbz-FH[ξLeuψ(P(O)(OH)CH2)ξVal]IF-NH2), the IC50 falls from over 30 µM to 5 µM.

Compared with `CC[C@H](C)[C@H](NC(=O)C(CP(=O)(O)C(CC(C)C)NC(=O)[C@H](Cc1cnc[nH]1)NC(=O)[C@H](Cc1ccccc1)NC(=O)[C@H]1CCCN1C(=O)[C@H](Cc1cnc[nH]1)NC(=O)[C@H]1CCCN1)C(C)C)C(=O)N[C@@H](Cc1cnc[nH]1)C(=O)N[C@@H](CCCCN)C(=O)O` (some centres not stated), `CC[C@H](C)[C@H](NC(=O)C(CP(=O)(O)C(CC(C)C)NC(=O)[C@H](Cc1cnc[nH]1)NC(=O)[C@H](Cc1ccccc1)NC(=O)[C@H]1CCCN1C(=O)OCc1ccccc1)C(C)C)C(=O)N[C@@H](Cc1cnc[nH]1)C(N)=O` (some centres not stated) is 8.6-fold higher in IC50: 0.07 µM for the first, 0.6 µM for the second.

Compared with `CC[C@H](C)[C@H](NC(=O)C(CP(=O)(O)C(CC(C)C)NC(=O)[C@H](Cc1ccccc1)NC(=O)[C@H](Cc1ccccc1)NC(=O)OC(C)(C)C)C(C)C)C(=O)N[C@@H](Cc1cnc[nH]1)C(N)=O` (some centres not stated) (Boc-FF[ξLeuψ(P(O)(OH)CH2)ξVal]IH-NH2), `CC[C@H](C)[C@H](NC(=O)C(CP(=O)(O)C(CC(C)C)NC(=O)[C@H](Cc1ccccc1)N(C)C(=O)[C@H](Cc1ccccc1)NC(=O)OC(C)(C)C)C(C)C)C(=O)N[C@@H](Cc1c[nH]cn1)C(N)=O` (some centres not stated) (Boc-F[NMeF][ξLeuψ(P(O)(OH)CH2)ξVal]IH-NH2) is higher in IC50: 6 µM for the first, over 30 µM for the second.

First: CC(C)CC(NC(=O)[C@H](Cc1cnc[nH]1)NC(=O)[C@H](Cc1ccccc1)NC(=O)[C@H]1CCCN1C(=O)OCc1ccccc1)[PH](=O)O (some centres not stated)
Second: CC(C)CC(NC(=O)[C@H](Cc1c[nH]cn1)NC(=O)[C@H](Cc1ccccc1)NC(=O)[C@H]1CCCN1C(=O)OCc1ccccc1)P(=O)(O)O (some centres not stated)
The IC50 of the first is higher: over 30 µM for the first, 6.4 µM for the second. The second is the more potent here.

`CC[C@H](C)[C@H](NC(=O)C(CP(=O)(O)C(CC(C)C)NC(=O)[C@H](Cc1c[nH]cn1)NC(=O)[C@H](Cc1ccccc1)NC(=O)OCc1ccccc1)C(C)C)C(=O)NC(CCCN=C(N)N)C(=O)OC(C)(C)C` (some centres not stated) (Cbz-FH[ξLeuψ(P(O)(OH)CH2)ξVal]I[ξR]-OtBu) and `CC[C@H](C)[C@H](NC(=O)C(CP(=O)(O)C(CC(C)C)NC(=O)[C@H](Cc1c[nH]cn1)N(C)C(=O)[C@H](Cc1ccccc1)NC(=O)OC(C)(C)C)C(C)C)C(=O)N[C@@H](Cc1c[nH]cn1)C(N)=O` (some centres not stated) (Boc-F[NMeH][ξLeuψ(P(O)(OH)CH2)ξVal]IH-NH2) cannot be ordered by IC50: over 30 µM for the first, over 30 µM for the second.

`COC(=O)CC(O)[C@H](CC(C)C)NC(=O)[C@H](C)NC(=O)C(CP(=O)(O)C(CC(C)C)NC(=O)[C@H](Cc1c[nH]cn1)NC(=O)[C@H](Cc1ccccc1)NC(=O)[C@H]1CCCN1C(=O)OCc1ccccc1)C(C)C` (some centres not stated) was tested, and the IC50 was 0.9 µM.

Reference: ChEMBL document CHEMBL1124603, “Renin inhibitors. Synthesis of transition-state analogue inhibitors containing phosphorus acid derivatives at the scissile bond” (J Med Chem, 1989)
